# Test results: PMC2212508 (The Journal of Experimental Medicine, 1998)
# Where two headings read alike, the source gives them in different places.
# How the values were obtained:
# Assay type in all cases: cell-based
# [1] = molecular target: KCa (hKCa4), activated human T cells (Homo sapiens, UniProt O15554); experiment: whole-cell patch clamp, KCa slope conductance near -80 mV
# In short: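 Human T-cell blasts were made from Ficoll-isolated blood T cells with 10 μg/ml PHA. KCa was opened by dialysis with a pipette of 140 mM K+ aspartate, 7.8 mM CaCl2 and 10 mM EGTA (nominal 1 μM free Ca2+, pH 7.2). Ramps of 200 ms went from −120 to +50 mV every 30 s. Each compound was applied at 60 μM. Slope-conductance inhibition near −80 mV is mean ± SD, ≥3 experiments.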
# [2] = molecular target: KV (Kv1.3), human T cells (Homo sapiens, UniProt P22001); experiment: whole-cell patch clamp, peak KV current
# Sequence of KV (Kv1.3), human T cells (P22001 whole entry): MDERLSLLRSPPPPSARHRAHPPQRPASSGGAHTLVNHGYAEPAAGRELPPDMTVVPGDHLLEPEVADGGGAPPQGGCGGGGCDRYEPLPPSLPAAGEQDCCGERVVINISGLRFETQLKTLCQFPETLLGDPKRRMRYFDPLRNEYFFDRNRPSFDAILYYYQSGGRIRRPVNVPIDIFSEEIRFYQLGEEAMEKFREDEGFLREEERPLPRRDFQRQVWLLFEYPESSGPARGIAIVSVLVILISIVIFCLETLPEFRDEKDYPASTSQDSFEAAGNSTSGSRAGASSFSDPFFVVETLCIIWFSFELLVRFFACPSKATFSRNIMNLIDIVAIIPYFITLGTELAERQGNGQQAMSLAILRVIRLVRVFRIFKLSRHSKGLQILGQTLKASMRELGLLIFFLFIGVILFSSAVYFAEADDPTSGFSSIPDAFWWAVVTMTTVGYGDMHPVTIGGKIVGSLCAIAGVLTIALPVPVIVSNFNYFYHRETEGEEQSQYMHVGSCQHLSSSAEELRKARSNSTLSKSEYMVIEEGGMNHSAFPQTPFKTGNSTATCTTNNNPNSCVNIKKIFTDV
# In short: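 Peripheral T cells came from healthy donors' venous blood by Ficoll-Hypaque. Recording was whole-cell at 20–25°C in Ringer, with a 160 mM K+ aspartate/10 mM EGTA pipette (pH 7.2). Pulses of 200 ms went from −80 to +30 mV every 30 s. Each steroid was bath-applied at 60 μM. Percent inhibition of peak KV current is mean ± SD, ≥3 experiments.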
# Kv3.1 = molecular target: T1, Kv3.1 (Mus musculus, UniProt P15388); experiment: whole-cell patch clamp; conditions: read-out: % inhibition at 30 μM
# T1 sequence (P15388 1-511): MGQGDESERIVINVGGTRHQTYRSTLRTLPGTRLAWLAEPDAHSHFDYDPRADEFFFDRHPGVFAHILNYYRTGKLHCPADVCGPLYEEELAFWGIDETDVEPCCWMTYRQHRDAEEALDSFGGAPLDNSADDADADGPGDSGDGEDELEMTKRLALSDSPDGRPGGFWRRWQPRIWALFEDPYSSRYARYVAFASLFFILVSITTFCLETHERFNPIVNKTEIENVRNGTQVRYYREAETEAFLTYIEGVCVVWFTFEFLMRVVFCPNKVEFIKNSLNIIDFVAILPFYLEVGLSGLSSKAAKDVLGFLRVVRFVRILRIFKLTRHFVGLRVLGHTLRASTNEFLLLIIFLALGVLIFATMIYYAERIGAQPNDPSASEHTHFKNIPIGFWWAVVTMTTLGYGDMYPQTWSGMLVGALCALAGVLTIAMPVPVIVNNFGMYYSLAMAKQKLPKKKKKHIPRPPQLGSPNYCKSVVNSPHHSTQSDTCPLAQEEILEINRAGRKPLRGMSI
# In short: (§1)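 Cell lines stably expressing each cloned KV channel, cultured in RPMI 1640 with 10% heat-inactivated FBS at 37°C and 5% CO2. Whole-cell currents were recorded at 20–25°C in mammalian Ringer. The pipette held 160 mM K+ aspartate, 10 mM EGTA, pH 7.2. Steps of 200 ms went from −80 to +30 mV every 30 s. Test compound was bath-applied at 30 μM. Inhibition of peak current is mean ± SD from ≥3 experiments.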
# Kv1.4 = experiment: whole-cell patch clamp; conditions: LTK cells; depolarizing pulses to +30 mV
# In short: as §1
# Kv1.3 (cloned) = Kv1.3 (cloned) (Mus musculus, UniProt P16390); experiment: whole-cell patch clamp; conditions: read-out: % inhibition at 30 μM
# Sequence of Kv1.3 (cloned) (P16390 whole entry): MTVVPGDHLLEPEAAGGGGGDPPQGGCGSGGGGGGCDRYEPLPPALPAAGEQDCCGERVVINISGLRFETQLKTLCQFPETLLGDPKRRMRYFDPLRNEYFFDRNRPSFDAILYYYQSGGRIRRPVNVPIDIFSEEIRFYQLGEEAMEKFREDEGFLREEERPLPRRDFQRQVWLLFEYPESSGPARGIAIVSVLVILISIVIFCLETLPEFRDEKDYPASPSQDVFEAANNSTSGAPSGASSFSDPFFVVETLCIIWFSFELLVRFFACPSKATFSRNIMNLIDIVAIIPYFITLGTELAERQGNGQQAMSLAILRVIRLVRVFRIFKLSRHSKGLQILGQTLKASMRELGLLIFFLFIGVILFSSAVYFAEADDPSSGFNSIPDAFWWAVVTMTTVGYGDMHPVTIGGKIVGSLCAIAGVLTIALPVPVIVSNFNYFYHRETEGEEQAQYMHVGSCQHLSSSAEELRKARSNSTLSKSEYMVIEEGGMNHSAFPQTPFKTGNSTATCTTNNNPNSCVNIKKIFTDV
# In short: as §1
# hSKM1 = hSKM1 (Homo sapiens, UniProt P35499); experiment: whole-cell patch clamp, peak Na+ current; conditions: read-out: % inhibition at 30 μM
# Sequence of hSKM1 (P35499 whole entry): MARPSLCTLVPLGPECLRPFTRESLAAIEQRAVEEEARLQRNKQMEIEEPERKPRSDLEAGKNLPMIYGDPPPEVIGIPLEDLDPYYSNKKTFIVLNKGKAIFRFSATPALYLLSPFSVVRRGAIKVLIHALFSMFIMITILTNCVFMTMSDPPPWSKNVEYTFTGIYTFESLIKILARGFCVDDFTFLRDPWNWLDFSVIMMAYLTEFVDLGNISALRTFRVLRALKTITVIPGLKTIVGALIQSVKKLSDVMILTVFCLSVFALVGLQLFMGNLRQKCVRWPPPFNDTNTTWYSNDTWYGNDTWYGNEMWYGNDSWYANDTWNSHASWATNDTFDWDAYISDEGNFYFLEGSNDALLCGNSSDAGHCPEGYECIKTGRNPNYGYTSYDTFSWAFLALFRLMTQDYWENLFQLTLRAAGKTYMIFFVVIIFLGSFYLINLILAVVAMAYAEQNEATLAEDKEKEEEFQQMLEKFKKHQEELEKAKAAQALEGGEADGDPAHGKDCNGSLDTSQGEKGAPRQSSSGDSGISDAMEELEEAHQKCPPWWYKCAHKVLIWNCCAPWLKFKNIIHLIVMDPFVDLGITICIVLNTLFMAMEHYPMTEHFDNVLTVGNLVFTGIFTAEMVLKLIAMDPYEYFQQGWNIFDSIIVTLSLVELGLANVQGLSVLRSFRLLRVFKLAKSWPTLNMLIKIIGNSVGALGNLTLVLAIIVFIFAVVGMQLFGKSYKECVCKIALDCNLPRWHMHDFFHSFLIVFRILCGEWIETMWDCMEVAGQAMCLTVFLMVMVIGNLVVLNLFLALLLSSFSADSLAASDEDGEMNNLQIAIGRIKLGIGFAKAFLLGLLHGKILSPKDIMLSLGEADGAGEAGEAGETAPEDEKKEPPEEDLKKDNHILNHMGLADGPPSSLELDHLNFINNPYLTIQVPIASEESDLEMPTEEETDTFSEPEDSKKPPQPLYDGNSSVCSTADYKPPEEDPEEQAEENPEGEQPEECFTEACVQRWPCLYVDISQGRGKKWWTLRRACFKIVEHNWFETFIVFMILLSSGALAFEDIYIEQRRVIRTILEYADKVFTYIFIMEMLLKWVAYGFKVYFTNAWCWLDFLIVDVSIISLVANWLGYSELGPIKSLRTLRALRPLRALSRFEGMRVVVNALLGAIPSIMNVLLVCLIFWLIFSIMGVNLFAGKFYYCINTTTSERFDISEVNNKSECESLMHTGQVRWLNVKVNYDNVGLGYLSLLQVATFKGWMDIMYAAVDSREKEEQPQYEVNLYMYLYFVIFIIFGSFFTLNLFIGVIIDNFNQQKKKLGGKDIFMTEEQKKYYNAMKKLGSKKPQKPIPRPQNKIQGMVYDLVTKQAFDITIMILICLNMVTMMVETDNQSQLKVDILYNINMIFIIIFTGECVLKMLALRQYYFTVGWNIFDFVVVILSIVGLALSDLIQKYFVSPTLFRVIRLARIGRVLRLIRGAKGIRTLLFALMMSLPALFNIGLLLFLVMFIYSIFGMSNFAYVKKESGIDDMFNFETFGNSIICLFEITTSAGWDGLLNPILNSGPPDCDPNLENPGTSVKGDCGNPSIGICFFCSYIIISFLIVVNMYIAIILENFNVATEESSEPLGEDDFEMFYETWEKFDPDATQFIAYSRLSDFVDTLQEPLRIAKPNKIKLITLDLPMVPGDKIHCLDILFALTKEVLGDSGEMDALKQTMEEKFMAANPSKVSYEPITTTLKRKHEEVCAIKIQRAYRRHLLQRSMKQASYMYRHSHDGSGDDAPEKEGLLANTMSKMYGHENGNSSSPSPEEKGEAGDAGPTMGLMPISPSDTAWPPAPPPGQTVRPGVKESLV
# In short: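 Cloned hSKM1 Na+ channel was expressed in a cultured cell line and recorded by whole-cell patch clamp at 20–25°C, with mammalian Ringer as bath. Peak Na+ current was taken at +10 mV. Test compound was applied at 30 μM. Percent inhibition is mean ± SD from at least three experiments.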
# Sequence of KCa (hKCa4), activated human T cells (O15554 whole entry): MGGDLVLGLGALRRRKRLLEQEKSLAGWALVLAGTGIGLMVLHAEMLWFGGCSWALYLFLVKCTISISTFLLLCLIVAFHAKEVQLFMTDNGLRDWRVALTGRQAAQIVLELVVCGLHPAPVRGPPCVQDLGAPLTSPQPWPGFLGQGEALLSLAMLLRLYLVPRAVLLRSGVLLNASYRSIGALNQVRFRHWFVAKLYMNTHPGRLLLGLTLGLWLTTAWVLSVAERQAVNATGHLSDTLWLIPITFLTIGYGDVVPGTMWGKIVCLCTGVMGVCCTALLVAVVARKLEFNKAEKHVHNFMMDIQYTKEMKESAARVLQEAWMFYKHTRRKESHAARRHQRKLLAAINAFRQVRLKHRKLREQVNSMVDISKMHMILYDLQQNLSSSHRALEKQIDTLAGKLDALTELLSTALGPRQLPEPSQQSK
smiles,measurement,setting,value
C[C@]12CC[C@@H]3c4ccc(O)cc4CC[C@H]3[C@@H]1CC[C@@H]2O [Estradiol],inhibition at 60 µM,[1]; read-out: Estradiol,8 ± 10%
same,inhibition at 60 µM,[2]; read-out: Estradiol,24 ± 7%
"CC(=O)[C@@]1(O)CC[C@H]2[C@@H]3CCC4=CC(=O)CC[C@]4(C)[C@H]3CC[C@@]21C [OHP, 17α-hydroxy-4-pregnene-3,20-dione]",inhibition at 60 µM,[2]; read-out: OHP,12 ± 6%
C[C@]12CCC(=O)C=C1CC[C@@H]1[C@@H]2[C@@H](O)C[C@@]2(C)[C@H]1CC[C@]2(O)C(=O)CO [Cortisol],inhibition at 60 µM,[2]; read-out: Cortisol,13 ± 4%
CC#C[C@]1(O)CC[C@H]2[C@@H]3CCC4=CC(=O)CCC4=C3[C@@H](c3ccc(N(C)C)cc3)C[C@@]21C [RU 486],inhibition at 60 µM,[1]; read-out: RU 486,55 ± 12%
same,inhibition at 60 µM,[2]; read-out: RU 486,61 ± 15%
C[C@]12CC[C@H]3[C@@H](CCC4=CC(=O)CC[C@@]43C)[C@@H]1CC[C@@H]2O [Testosterone],inhibition at 60 µM,[2]; read-out: Testosterone,17 ± 12%
C[C@]12CC[C@H](O)CC1=CC[C@@H]1[C@@H]2CC[C@]2(C)C(=O)CC[C@@H]12 [DHEA],inhibition at 60 µM,[2]; read-out: DHEA,10 ± 6%
CC(=O)[C@H]1CC[C@H]2[C@@H]3CCC4=CC(=O)CC[C@]4(C)[C@H]3CC[C@]12C [progesterone],inhibition at 30 µM,Kv3.1,53 ± 3%
same,% inhibition at 30 μM,Kv1.4,23 ± 8%
same,inhibition at 30 µM,Kv1.3 (cloned),44 ± 9%
same,inhibition at 60 µM,[1]; read-out: Progesterone,34 ± 11%
same,inhibition at 30 µM,hSKM1,11 ± 1%
C[C@]12CCC(=O)C=C1CC[C@@H]1[C@@H]2[C@@H](O)C[C@]2(C=O)[C@@H](C(=O)CO)CC[C@@H]12 [Aldosterone],inhibition at 60 µM,[2]; read-out: Aldosterone,12 ± 13%
